EBV LMP1 NFkB = EBV LMP1-driven NF-kappaB luciferase reporter inhibitors, primary screen, cell-based, luminescence, single point; 0.69% of 350,000 active; AID 504558, 2011; LMP1-induced NF-kappaB luciferase reporter cells; inhibition, % at 12.5 µM; in the data active = inhibition above about 41%; inconclusive = no clear call, values can overlap the other calls
Shn3 3UTR inh = reduction of Shn3 3'UTR firefly luciferase signal, primary screen, Schnurri-3 inhibitor project, cell-based, Clone20 osteoblasts, set 2 | inhibition, % at 12.5 µM | Clone20 osteoblast Shn3 3'UTR firefly luciferase, 24 h | 0.52% of 360,000 active;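 active = mean inhibition of at least 75% with every replicate also reaching 75%; inconclusive = mean inhibition at least 75% but some replicate below; inactive = mean inhibition below 75%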
PAX8 reporter = inhibitors of PAX8-driven TPO luciferase reporter, primary screen, RMG-I cells, single concentration | AID 652154, 2013 | 1.2% of 360,000 active | SteadyGlo, 24 h | inhibition, % at 12.6 µM;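 active = mean replicate inhibition at least 60% with every replicate also reaching 60%; inconclusive = only one of the two criteria is met; inactive = mean below 60% and not all replicates reaching 60%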;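 note: luciferase light reporting Pax8 driven TPO promoter activity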
EWS-Fli inh = EWS/Fli-driven NR0B1 reporter inhibitors, primary screen, A673 cells, NR0B1 luciferase, luminescence, MLPCN library; viability-normalised; inhibition, % at 12.6 µM; 0.67% of 350,000 active; AID 651661, 2012;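 active = mean inhibition of at least 50% after viability correction, with every replicate also passing that limit; inconclusive = mean reaches 50% but only one of two replicates passes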;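 note: firefly luciferase signal divided by Alamar Blue viability fluorescence both relative to DMSO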
FN deposition inh = inhibitors of fibronectin matrix deposition, primary screen, AH1F cells, Alexa488-fibronectin fluorescence, plate reader; AH1F fibroblasts, overnight; inhibition, % at 12.6 µM; 0.086% of 350,000 active; AID 743247, 2014;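 active = mean inhibition across replicates of 30% or more, regardless of how many single replicates reach that level; inconclusive = mean under 30% yet at least half of replicates reach 30%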
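Measured by – fluorescence 485/525 nm · System – AH1F fibroblast monolayer, labelled fibronectin deposition · Amount – 10000 cells per well · Buffer or medium – serum-reduced DMEM (2% serum) · Doses – single dose, pinned · Also added – fluorescent fibronectin at 24 nM final · Schedule – 1 h cell attachment, overnight exposure to compound and label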
aSyn 5UTR inh = MLPCN primary screen, SNCA 5' untranslated region; alpha-synuclein 5'UTR reporter, inhibitor activity; inhibition, % (tested at 7.5 µM); 0.82% of 300,000 active; AID 1813, 2009; in the data active = inhibition above about 60%; inconclusive = no clear call, values can overlap the other calls;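 note: H4 neuroglioblastoma cells stably carrying SNCA 5'UTR luciferase fusion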
A number is an active result; . = inactive; ? = inconclusive; / = no result given. Sampled rows, rich in hits. Any-hit rate of the full collection: about 2.1%.

SMILES | EBV LMP1 NFkB | Shn3 3UTR inh | PAX8 reporter | EWS-Fli inh | FN deposition inh | aSyn 5UTR inh
COC(=O)c1nnn(-c2ccccc2)c1N | . | . | / | / | . | .
COc1ccc(NC(=O)N(C)C[C@@H]2Oc3c(NC(=O)Nc4ccc5c(c4)OCO5)cccc3C(=O)N([C@H](C)CO)C[C@@H]2C)cc1 | / | / | / | . | / | /
Cc1noc(C)c1NC(=O)N(C)C[C@@H]1OCCCC[C@H](C)Oc2ccc(NC(=O)c3ccccc3)cc2C(=O)N([C@H](C)CO)C[C@H]1C | / | / | . | . | . | /
CO[C@H]1CN(C)C(=O)c2ccc(NC(=O)C3CC3)cc2OC[C@@H](C)N(Cc2cc(F)ccc2F)C[C@H]1C | / | / | / | . | . | /
COc1ccc(OC)c2sc(N(CCN(C)C)C(=O)/C=C/c3cccs3)nc12 | . | ? | 79 | / | . | ?
C[C@@H]1CN([C@@H](C)CO)C(=O)c2cc(NC(=O)Cc3ccccc3)ccc2O[C@@H](C)CCCCO[C@@H]1CN(C)Cc1ccc(C(F)(F)F)cc1 | / | / | 97 | . | / | /
C[C@H](CO)N1C[C@H](C)[C@H](CN(C)C(=O)c2ccncc2)Oc2ncc(C#CC3CCCC3)cc2C1=O | / | / | . | . | . | /
C[C@H]1CCCCO[C@H](CN(C)Cc2ccc(C(F)(F)F)cc2)[C@@H](C)CN([C@@H](C)CO)C(=O)c2cc(NC(=O)Cc3ccccc3)ccc2O1 | / | / | 76 | . | . | /
O=C(Nc1nc(NC(=O)c2ccco2)n(-c2ccccc2)n1)c1ccccc1 | . | ? | / | / | / | 79
COc1ccccc1CNS(=O)(=O)c1ccc(-c2cc(C)no2)cc1 | . | . | . | . | . | 80.0
C/C(=N\NC(=O)c1ccc(C)cc1)c1c(C)[nH]n(-c2ccccc2)c1=O | . | . | . | . | . | 66.8
CC(C)C[C@H]1CN=C(N(C)C)N1CC1CCCCCC1 | . | 87 | . | . | . | /
Cc1noc(C)c1NC(=O)NCC[C@H]1CC[C@@H](NC(=O)Nc2cccc(F)c2)[C@H](CO)O1 | / | / | . | . | . | /
C/C(=N\OC(=O)Nc1ccc(Cl)cc1)c1ccc(F)c(F)c1 | . | . | . | . | . | .
CC(=O)N1CC2(C1)[C@@H](c1ccc(-c3ccc(C#N)cc3)cc1)[C@@H](CO)N2C(C)=O | / | / | / | . | / | /
CN1C(=O)c2cccc(NCCCN3C(=O)c4ccccc4C3=O)c2C1=O | . | . | / | . | / | .
CC(C)C(=O)N1CCN(c2ccc(NC(=O)c3ccc(Br)o3)cc2)CC1 | . | . | . | / | . | .
CO[C@H]1CN(C)C(=O)c2ccc(NC(=O)C3CC3)cc2OC[C@H](C)N(CC2CCCC2)C[C@@H]1C | / | / | / | . | . | /
COc1ccc(NC(=O)N(C)C[C@H]2Oc3ccc(NS(=O)(=O)c4ccc(F)cc4)cc3CC(=O)N([C@@H](C)CO)C[C@H]2C)cc1 | / | / | / | . | / | /
COc1ccc(S(=O)(=O)N[C@@H]2CC[C@H](CCn3cc(-c4ccccc4F)nn3)O[C@@H]2CO)cc1 | / | / | . | . | . | /
COc1cc2c(cc1OC)C(=O)N1[C@H]3c4cc(Cl)ccc4OC[C@@H]3[C@H](c3ccccc3)[C@]1(C)C(=O)N2 | . | . | . | 56 | . | /
COc1ccc(OC)c2[nH]c(=O)c(CCNC(=O)c3ccc(S(=O)(=O)N(C)C)cc3)cc12 | 69 | . | / | / | / | .
O=C(NCC[C@@H]1CC[C@H](NS(=O)(=O)c2ccc(F)cc2)[C@@H](CO)O1)Nc1ccc(F)cc1 | / | / | . | . | . | /
COc1cc(OC)cc(C2=Cc3ccccc3C(CC(C)=O)N2c2ccc(-c3cccs3)cc2)c1 (stereo unspecified) | / | / | 69.7 | . | / | /
COc1cccc(/C=N/NC(=O)c2ccc(-c3ccccc3)cc2)c1O | 57.3 | 91.2 | / | / | / | 75.8
COc1ccccc1NC(=O)c1oc2ccccc2c1NC(=O)c1cc(OC)c(OC)c(OC)c1 | . | . | / | 60.3 | / | .
CC(C)NC(=O)Nc1ccc2c(c1)CC(=O)N(C)C[C@H](C)[C@H](CN(C)C(=O)OC(C)(C)C)O2 | / | / | / | / | . | /

Bioassay records from PubChem BioAssay.
